# System: MDA-MB-231
# Assay: Cell viability
# Assay type: cell-based
# Details: Homo sapiens, MDA-MB-231, 72 h, read-out: IC50 value
# In short: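 Test compounds were added from stock solutions so that the final DMSO was <1%, and MDA-MB-231 cells were incubated with them for 72 h. Viability was read after exposure and IC50 derived. Data are mean ± s.e.m., n = 3.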
row,SMILES,IC50 [µM]
1,"Cc1ccnc2c1ccc1c(C)ccnc12 [4,7-dimethylphenanthroline]",14.1 ± 2.58
2,"c1cnc2c(c1)ccc1cccnc12 [1,10-phenantrholine]",7.21 ± 1.68

# Same assay, conditions: read-out: IC50 value; MDA-MB-231, MTT assay, 72 h, mean ± s.e.m., n = 3
row,SMILES,IC50 [µM]
1,CC(=O)OC[C@H]1O[C@@H]([S-])[C@H](OC(C)=O)[C@@H](OC(C)=O)[C@@H]1OC(C)=O.CCP(CC)CC.[Au+] [auranofin],1.31 ± 0.15
2,c1ccc(-c2ccccn2)nc1 [bipyridine],17.5 ± 0.354
3,[Au+].[F][Sb-]([F])([F])([F])([F])[F].c1ccc([As](c2ccccc2)c2ccccc2)cc1.c1cnc2c(c1)ccc1cccnc12 [AuTri-4],3.98 ± 0.359
4,[Au+].[F][Sb-]([F])([F])([F])([F])[F].c1ccc(-c2ccccn2)nc1.c1ccc(P(c2ccccc2)c2ccccc2)cc1 [AuTri-3],6.56 ± 0.354
5,[F][Sb-]([F])([F])([F])([F])[F].[Na+] [NaSbF6],> 50
6,N.N.[Cl][Pt][Cl] [cisplatin],34.6 ± 0.783
7,c1ccc(-c2ccnc3c2ccc2c(-c4ccccc4)ccnc23)cc1 [bathophenanthroline],7.48 ± 1.64

# System: not given
# Assay: not given
# Details: based on gold; cited from earlier work
row,SMILES,MTD (maximum tolerated dose) [mg/kg]
1,CC(=O)OC[C@H]1O[C@@H]([S-])[C@H](OC(C)=O)[C@@H](OC(C)=O)[C@@H]1OC(C)=O.CCP(CC)CC.[Au+] [auranofin],12

# System: MDA-MB-231
# Assay: Transmission electron microscopy of mitochondrial morphology
# Assay type: cell-based
# Details: AuTri-9 10 µM, 1 h
# In short: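 MDA-MB-231 cells were exposed to the test compound for 1 h. Vehicle wells received 1% DMSO. Reference inducers were run alongside: staurosporine (apoptosis), hydrogen peroxide (necrosis), rapamycin (autophagy) and erastin (ferroptosis). Mitochondria were imaged by TEM. Maximal cristae width was measured in 10 randomly chosen cells on randomly chosen mitochondria, with up to 3 cristae per mitochondrion and 100 cristae per cell, given as mean ± s.e.m.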
row,SMILES,morphological changes in mitochondria (TEM)
1,CO[C@H]1C[C@@H]2CC[C@@H](C)[C@@](O)(O2)C(=O)C(=O)N2CCCC[C@H]2C(=O)O[C@H]([C@H](C)C[C@@H]2CC[C@@H](O)[C@H](OC)C2)CC(=O)[C@H](C)/C=C(\C)[C@@H](O)[C@@H](OC)C(=O)[C@H](C)C[C@H](C)/C=C/C=C/C=C/1C [rapamycin],no distinct morphological changes to mitochondria
2,CCOc1ccccc1-n1c(C(C)N2CCN(C(=O)COc3ccc(Cl)cc3)CC2)nc2ccccc2c1=O (centres unmarked) [erastin],mitochondrial shrinkage
3,"OO [H2O2, hydrogen peroxide]",mitochondrial structure remains intact
4,CN[C@@H]1C[C@H]2O[C@@](C)([C@@H]1OC)n1c3ccccc3c3c4c(c5c6ccccc6n2c5c31)C(=O)NC4 [staurosporine],no distinct morphological changes to mitochondria

# Source: PMC8395693 (JACS Au, 2021)
